Paper PMC9653265 (Journal of medicinal chemistry, 2022)

Experiments:
[1] = test system: mouse middle cerebral artery occlusion (MCAO) model of ischemic stroke; assay: MCAO ischemic stroke model, cerebral infarct volume; assay type: in vivo
[2] = test system: mouse middle cerebral artery occlusion (MCAO) model of ischemic stroke; assay: Open-field test after MCAO; assay type: in vivo; details: middle-aged mice after MCAO; vs vehicle; over 4 weeks
In short: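 The model used 60 min right MCAO in middle-aged male and female C57BL/6 mice. Test compound or PBS vehicle was infused by osmotic minipump for 3 days. Testing was at baseline and on post-MCAO days 2, 7, 14, 21 and 28. Mice started from a corner of a 16″ acrylic box and explored ~10 min. Total photobeam breaks and center-zone break percentage were recorded. This test preceded rotarod by 1 h. Data are mean ± S.D.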

[3] = test system: mouse middle cerebral artery occlusion (MCAO) model of ischemic stroke; assay: Rotarod test after MCAO; assay type: in vivo; details: middle-aged mice after MCAO; 4–40 rpm, 5 min; over 4 weeks
In short: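 Middle-aged male and female C57BL/6 mice underwent 60 min right MCAO. They received test compound or PBS by osmotic minipump for 3 days. Rotarod was done at baseline and on post-MCAO days 2, 7, 14, 21 and 28, 1 h after open-field testing. The rod accelerated 4–40 rpm over 5 min. Each mouse had two trials 30 min apart, and mean latency to fall (s) was used. Data are mean ± S.D.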

[4] = test system: mouse middle cerebral artery occlusion (MCAO) model of ischemic stroke; assay: Novel Object Recognition Task; assay type: in vivo; details: middle-aged mice, 4 weeks after MCAO; dose of 3 mg/kg; p < 0.05 vs Veh
[5] = test system: primary human monocyte-derived macrophages; assay: Calcium influx assay on human monocyte-derived macrophages; assay type: cell-based; details: ATP 50 μM, 15 min pretreatment
In short: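 Monocytes came from fresh whole blood of healthy donors. They were matured 5–7 days in RPMI with GM-CSF (5 ng/mL), then seeded at 10^4 cells/dish for ≥24 h. Cells were loaded with Calbryte 590 AM for 60 min in HBSS/HEPES and washed. They were pretreated 15 min with test compound (0, 0.1, 0.3, 0.6, 1, 3 μM), then stimulated with ATP 50 μM. Confocal images were taken every 6 s for up to 4 min, and peak Ca2+ amplitude was quantified.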

hP2X1R = target: T1, hP2X1R (Homo sapiens, UniProt P51575); assay: cell-based; details: CHO-K1, read-out: hP2X1R % inhib.
T1 sequence (P51575 1-399): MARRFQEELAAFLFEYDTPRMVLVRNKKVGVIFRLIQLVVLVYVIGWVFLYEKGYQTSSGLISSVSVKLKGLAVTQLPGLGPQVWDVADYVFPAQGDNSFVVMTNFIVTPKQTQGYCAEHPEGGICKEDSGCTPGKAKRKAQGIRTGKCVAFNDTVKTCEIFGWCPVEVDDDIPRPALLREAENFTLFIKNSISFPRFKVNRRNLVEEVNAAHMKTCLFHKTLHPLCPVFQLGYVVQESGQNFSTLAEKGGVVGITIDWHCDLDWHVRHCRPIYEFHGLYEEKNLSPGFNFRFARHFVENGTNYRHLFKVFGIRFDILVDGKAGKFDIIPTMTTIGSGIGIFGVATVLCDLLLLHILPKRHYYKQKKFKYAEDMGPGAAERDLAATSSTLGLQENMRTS

[6] = test system: 45 receptors, channels, and transporters; assay: PDSP off-target binding screen at 45 receptors, channels and transporters; details: at 10 μM
[7] = test system: mouse middle cerebral artery occlusion (MCAO) model of ischemic stroke; details: mice, 1 mg/kg/day × 3 days, administered 4 h after onset of stroke; cited from earlier work
P2X7R = details: cited from earlier work
mP2X4R = details: cited from earlier work
[8] = young adult male mice (8–12 weeks), doses of 1.5 and 3.0 mg/kg/day × 3 days continuous infusion (Alzet minipump), 3 days after stroke, vs Veh
[9] = young adult male mice, 5 mg/kg/day × 3 days continuous infusion, 3 days after stroke, vs Veh

CCN(CC)CC.O=C1CC(=O)N(c2ccnc(-c3noc(=S)[nH]3)c2)c2ccc3ccccc3c2N1 [Compound 21u, 5-(2-(5-Thioxo-4,5-dihydro-1,2,4-oxadiazol-3-yl)pyridin-4-yl)-1,5-dihydro-2H-naphtho[1,2-b][1,4]diazepine-2,4(3H)-dione]
effective dose in murine MCAO ischemic stroke model ([1]; neuroprotective and neuro-rehabilitative properties): 1.5 mg/kg | cortical infarct volume [1, 8]: significantly reduced | total hemispheric infarct volume [1, 8]: significantly reduced | total exploratory behavior (total beam breaks, open-field task) [2]: did not show any differences | motor coordination and balance (rotarod) [3]: did not improve | learning and memory function (NORT) [4]: significant retention of memory | inhibition of ATP-induced increase in calcium influx ([5]; HMDM of healthy subjects): dose-dependent (0–3 μM) inhibition | doses giving a significant decrease of the peak Ca2+ amplitude ([5]; vs ATP only): ≥ 0.6 µM

O=C1CC(=O)N(c2cccc(-c3noc(=S)[nH]3)n2)c2ccc3ccccc3c2N1 [Compound 21v, 5-(6-(5-Thioxo-4,5-dihydro-1,2,4-oxadiazol-3-yl)pyridin-2-yl)-1,5-dihydro-2H-naphtho[1,2-b][1,4]diazepine-2,4(3H)-dione]
inhibition at 30 µM (hP2X1R): ≤ 31%

CCN(CC)CC.O=C1CC(=O)N(c2cccc(-c3noc(=S)[nH]3)c2)c2cc(Br)c3ccccc3c2N1 [Compound 21d, 7-Bromo-5-(3-(5-thioxo-4,5-dihydro-1,2,4-oxadiazol-3-yl)-phenyl)-1,5-dihydro-2H-naphtho[1,2-b][1,4]diazepine-2,4(3H)-dione]
off-target binding at 45 receptors, channels, and transporters [6]: no significant interactions

CC(=O)NCc1ccc2ccc3c(c2c1)NC(=O)CC(=O)N3c1cccc(-c2noc(=S)[nH]2)c1 [Compound 21i, N-((2,4-Dioxo-5-(3-(5-thioxo-4,5-dihydro-1,2,4-oxadiazol-3-yl)-phenyl)-2,3,4,5-tetrahydro-1H-naphtho[1,2-b][1,4]diazepin-10-yl)-methyl)acetamide]
inhibition at 30 µM (hP2X1R): ≤ 31%

Cc1ccc2c3c(ccc2c1)N(c1cccc(-c2noc(=S)[n-]2)c1)C(=O)CC(=O)N3.[Na+] [Compound 22c]
off-target binding at 45 receptors, channels, and transporters [6]: no significant interactions | cortical infarct volume [1, 9]: not significant | striatal infarct volume [1, 9]: not significant | total hemispheric infarct volume [1, 9]: moderate but significant decrease

O=C1CN=C(c2cccc(Br)c2)c2oc3ccccc3c2N1 [Compound 3, 5-(3-bromophenyl)-1,3-dihydro-2H-benzofuro[3,2-e][1,4]diazepin-2-one]
stroke infarct size [7]: reduced

O=C1CC(=O)N(c2cccc(-c3noc(=S)[n-]3)c2)c2ccc3ccccc3c2N1.[Na+] [Compound 5, 5-(3-(5-Thioxo-4,5-dihydro-1,2,4-oxadiazol-3-yl)phenyl)-1,5-dihydro-2H-naphtho[1,2-b][1,4]diazepine-2,4(3H)-dione]
off-target binding at 45 receptors, channels, and transporters [6]: no significant interactions | activity at the P2X7R (P2X7R): inactive | potency in blocking mP2X4R effects in vitro compared with hP2X4R (mP2X4R): as potent
